The source made the active and inactive calls. The rule behind the calls is not given here.
Assays:
NCI-N87 [1] = assay: Antiproliferative activity against human N87 cells
[2] = molecular target: Receptor tyrosine-protein kinase erbB-2 (Homo sapiens, UniProt P04626); assay: Inhibition of human recombinant HER2 expressed in insect Sf9 cells
[3] = molecular target: Epidermal growth factor receptor (Homo sapiens, UniProt P00533); assay: Inhibition of human recombinant EGFR expressed in insect Sf9 cells
HT-29 = assay: Antiproliferative activity against human HT29 cells; type: functional, cell-based
Method in brief: (§1)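 HT29 (colon carcinoma) and A2780 (ovarian carcinoma) lines, stated not to rely on EGFR or HER2 signalling, serve as counter-screen lines; proliferation IC50 reported.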

HT29 = assay: Antiproliferative activity against human HT29 cells
A2780 = assay: Antiproliferative activity against human A2780 cells; type: functional, cell-based; method in brief: as §1
[4] = Drug level in BALB/c mouse plasma at 50 mg/kg, po after 4 hrs; type: ADME, organism-based; set-up: dose 50 mg/kg, route oral
Method in brief: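 Single oral 50 mg/kg dose in Tween 80/PEG400/water (10/40/50, v/v/v) to three male Balb/C mice; plasma concentration at 4 h averaged, AUC0–4h also derived.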

NCI-N87 [5] = assay: Antitumor activity against human N87 cells xenografted in athymic mouse at 180 mg/kg, po QD after 21 days; conditions: 504 h; for minimal effective dose at 180 mg/kg: read-out: MED
GEO = assay: Antitumor activity against human GEO cells xenografted in athymic mouse at 180 mg/kg, sc QD after 10 days; type: functional, organism-based; set-up: dose 180 mg/kg
Liver = assay: Metabolic stability in mouse liver microsomes at 3 uM after 10 mins in presence of NADPH; type: ADME, Microsome
Method in brief: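 Mouse liver microsomes with NADPH; compound at 3 µM, incubated 10 min; metabolic rate expressed as nmol/min/mg protein.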

[6] = AUC (0 to 4 hrs) in BALB/c mouse at 50 mg/kg, po after 4 hrs; type: ADME, organism-based; set-up: time < 4 hr, dose 50 mg/kg, route oral; conditions: plasma
NCI-N87 [7] = assay: Antitumor activity against human N87 cells xenografted in athymic mouse at 240 mg/kg, sc QD after 21 days; type: functional; conditions: 504 h
[8] = Antitumor activity against human GEO cells xenografted in athymic mouse at 135 mg/kg, sc BID after 14 days; type: functional; conditions: 336 h, route subcutaneous
[9] = Inhibition of PKA; set-up: species or system Homo sapiens
Method in brief: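 Kinase panel IC50s, each reported as the mean of at least three determinations.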

Sequence of Receptor tyrosine-protein kinase erbB-2 (P04626 whole entry): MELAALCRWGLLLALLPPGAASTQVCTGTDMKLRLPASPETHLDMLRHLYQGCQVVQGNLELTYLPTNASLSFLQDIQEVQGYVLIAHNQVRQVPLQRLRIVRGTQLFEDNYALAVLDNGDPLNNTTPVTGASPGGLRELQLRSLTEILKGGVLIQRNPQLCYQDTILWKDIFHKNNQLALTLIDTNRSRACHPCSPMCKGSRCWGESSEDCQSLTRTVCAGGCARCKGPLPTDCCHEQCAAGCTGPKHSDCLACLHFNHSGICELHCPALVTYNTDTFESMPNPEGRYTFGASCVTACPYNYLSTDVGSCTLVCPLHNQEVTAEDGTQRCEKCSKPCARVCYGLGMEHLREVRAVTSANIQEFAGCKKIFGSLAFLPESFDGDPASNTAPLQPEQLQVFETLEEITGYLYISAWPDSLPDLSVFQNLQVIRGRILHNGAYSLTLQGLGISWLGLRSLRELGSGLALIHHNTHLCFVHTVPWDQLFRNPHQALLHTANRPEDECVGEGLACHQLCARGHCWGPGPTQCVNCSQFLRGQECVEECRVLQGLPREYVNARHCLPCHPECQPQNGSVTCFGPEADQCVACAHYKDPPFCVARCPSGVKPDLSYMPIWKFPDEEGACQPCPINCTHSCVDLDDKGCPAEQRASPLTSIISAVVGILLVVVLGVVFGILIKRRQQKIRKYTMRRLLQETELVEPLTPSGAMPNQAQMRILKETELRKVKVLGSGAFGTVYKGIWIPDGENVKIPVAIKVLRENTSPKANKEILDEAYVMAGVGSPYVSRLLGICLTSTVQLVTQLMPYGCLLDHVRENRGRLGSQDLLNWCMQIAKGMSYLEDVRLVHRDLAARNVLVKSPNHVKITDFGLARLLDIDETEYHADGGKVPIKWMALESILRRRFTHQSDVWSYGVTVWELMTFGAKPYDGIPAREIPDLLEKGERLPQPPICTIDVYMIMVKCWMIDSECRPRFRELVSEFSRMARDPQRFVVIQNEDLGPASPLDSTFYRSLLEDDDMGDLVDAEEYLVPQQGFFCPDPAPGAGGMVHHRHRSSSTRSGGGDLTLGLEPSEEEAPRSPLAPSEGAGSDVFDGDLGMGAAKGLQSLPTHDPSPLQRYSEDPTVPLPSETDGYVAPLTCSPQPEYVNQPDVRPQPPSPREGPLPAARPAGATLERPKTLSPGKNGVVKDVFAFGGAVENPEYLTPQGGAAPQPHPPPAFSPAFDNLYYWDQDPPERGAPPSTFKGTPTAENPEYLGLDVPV
Sequence of Epidermal growth factor receptor (P00533 whole entry): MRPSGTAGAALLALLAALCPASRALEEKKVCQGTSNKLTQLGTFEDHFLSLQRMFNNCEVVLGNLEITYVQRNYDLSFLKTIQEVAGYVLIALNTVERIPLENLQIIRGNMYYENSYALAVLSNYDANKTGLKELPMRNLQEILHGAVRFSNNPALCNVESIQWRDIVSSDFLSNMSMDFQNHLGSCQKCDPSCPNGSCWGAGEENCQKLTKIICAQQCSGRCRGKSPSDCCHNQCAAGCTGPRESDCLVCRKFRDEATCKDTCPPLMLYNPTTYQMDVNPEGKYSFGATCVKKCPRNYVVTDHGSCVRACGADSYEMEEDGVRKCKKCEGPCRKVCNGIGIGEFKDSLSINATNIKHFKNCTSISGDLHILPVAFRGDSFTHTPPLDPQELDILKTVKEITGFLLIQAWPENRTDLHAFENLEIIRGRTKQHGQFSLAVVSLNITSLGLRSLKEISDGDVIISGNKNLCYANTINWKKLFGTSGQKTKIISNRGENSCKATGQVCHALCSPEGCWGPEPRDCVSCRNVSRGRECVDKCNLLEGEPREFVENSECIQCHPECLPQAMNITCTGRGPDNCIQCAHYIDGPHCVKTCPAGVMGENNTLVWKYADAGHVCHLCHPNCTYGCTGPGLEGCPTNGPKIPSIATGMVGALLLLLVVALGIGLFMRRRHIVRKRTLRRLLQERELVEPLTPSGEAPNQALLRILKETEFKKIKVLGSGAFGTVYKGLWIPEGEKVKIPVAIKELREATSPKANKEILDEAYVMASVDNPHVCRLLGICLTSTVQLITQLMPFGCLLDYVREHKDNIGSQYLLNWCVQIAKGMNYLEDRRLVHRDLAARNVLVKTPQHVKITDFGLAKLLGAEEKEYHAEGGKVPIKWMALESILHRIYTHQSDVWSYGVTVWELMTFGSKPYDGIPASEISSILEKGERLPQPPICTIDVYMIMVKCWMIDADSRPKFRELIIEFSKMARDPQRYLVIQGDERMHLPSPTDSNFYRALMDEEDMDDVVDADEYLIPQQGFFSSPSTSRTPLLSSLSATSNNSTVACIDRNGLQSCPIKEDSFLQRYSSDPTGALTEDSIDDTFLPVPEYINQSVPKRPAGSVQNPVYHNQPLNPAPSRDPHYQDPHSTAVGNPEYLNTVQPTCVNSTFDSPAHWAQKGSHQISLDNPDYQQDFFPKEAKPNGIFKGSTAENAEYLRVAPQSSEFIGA

SMILES	IC50 (NCI-N87 [1]) [µM]	IC50 [2] [µM]	IC50 [3] [µM]	IC50 (HT-29) [µM]	IC50 (A2780) [µM]	concentration at 4 h [4] [µM]	AUC(0-t) at 4 h [6] [µM·h]	other results
CS(=O)(=O)CCNC1CCN(Cc2ccn3ncnc(Nc4ccc5c(cnn5Cc5cccc(F)c5)c4)c23)CC1	0.7	0.19	0.2					
CC(=O)NC1CCN(Cc2ccn3ncnc(Nc4ccc5c(cnn5Cc5cccc(F)c5)c4)c23)CC1	0.29	0.18	0.38	> 10				IC50 (HT29): > 10 µM
COc1cn2ncnc(Nc3ccc4c(cnn4Cc4cccc(F)c4)c3)c2c1CN1CCC(N)CC1	0.43	0.043	0.04					
CNC1CCN(Cc2ccn3ncnc(Nc4ccc5c(cnn5Cc5cccc(F)c5)c4)c23)CC1	0.078	0.054	0.063	7.3	7.3			
OCCNC1CCN(Cc2ccn3ncnc(Nc4ccc5c(cnn5Cc5cccc(F)c5)c4)c23)CC1	0.073	0.031		5.4	5.4			
NC1CCN(Cc2ccn3ncnc(Nc4ccc(OCc5cnccn5)c(Cl)c4)c23)CC1	0.072	0.026	0.032	3.5	3.5	6.3	21	inhibition in vivo at 180 mg/kg (NCI-N87 [5]): 63%; minimal effective dose at 180 mg/kg (NCI-N87 [5]): 180 mg/kg; Activity (GEO): inactive; metabolic rate (Liver): 0.12 nmol/min/mg
Fc1cccc(COc2ccc(Nc3ncnn4ccc(CN5CCCNCC5)c34)cc2Cl)c1	0.6	0.041	0.048					
CC1(N)CCN(Cc2ccn3ncnc(Nc4ccc5c(cnn5Cc5cccc(F)c5)c4)c23)CC1	0.07	0.043	0.05	6.1				IC50 (HT29): 6.1 µM
NC1CCN(Cc2ccn3ncnc(Nc4ccc5c(cnn5Cc5ccncc5)c4)c23)CC1	0.47	0.19	0.53	> 5	> 5			
NC1CCN(Cc2ccn3ncnc(Nc4ccc(OCc5ccccn5)c(Cl)c4)c23)CC1	0.058	0.022	0.036	2	2	3.7	13	inhibition in vivo at 240 mg/kg (NCI-N87 [7]; dose 240 mg/kg): 110%; minimal effective dose (NCI-N87 [7]; read-out: MED): 120 mg/kg; metabolic rate (Liver): 0.04 nmol/min/mg
N[C@H]1CCN(Cc2ccn3ncnc(Nc4ccc5c(cnn5Cc5cccc(F)c5)c4)c23)C1	0.81	0.052	0.05	6.5	6.5			
NC1CCN(Cc2ccn3ncnc(Nc4ccc5c(cnn5Cc5cccnc5)c4)c23)CC1	0.086	0.034	0.19	> 5	> 5	4.5	22	metabolic rate (Liver): 0.01 nmol/min/mg
CN(C)C1CCN(Cc2ccn3ncnc(Nc4ccc5c(cnn5Cc5cccc(F)c5)c4)c23)CC1	0.45	0.11	0.1	7.6	7.6			
Fc1cccc(Cn2ncc3cc(Nc4ncnn5ccc(CNC6CCNCC6)c45)ccc32)c1	1.15	0.076	0.11	5	5			
Cc1cncc(COc2ccc(Nc3ncnn4ccc(CN5CCC(N)CC5)c34)cc2Cl)c1	0.18	0.06		3.5	3.5	1.8	7.8	metabolic rate (Liver): 0 nmol/min/mg
NC1CCN(Cc2ccn3ncnc(Nc4ccc5c(cnn5Cc5ccccn5)c4)c23)CC1	0.12	0.035	0.047	> 10	> 10	1.6	3.6	metabolic rate (Liver): 0.01 nmol/min/mg
Fc1cccc(Cn2ncc3cc(Nc4ncnn5ccc(CN6CCCNCC6)c45)ccc32)c1	0.11			3.6	3.6			inhibition in vivo at 180 mg/kg (NCI-N87 [5]): 121%; minimal effective dose at 180 mg/kg (NCI-N87 [5]): 90 mg/kg; inhibition in vivo at 135 mg/kg ([8]; dose 135 mg/kg): 78%; minimal effective dose ([8]; read-out: MED): 90 mg/kg
Cc1cncc(Cn2ncc3cc(Nc4ncnn5ccc(CN6CCC(N)CC6)c45)ccc32)c1	0.036	0.013	0.019	> 5	> 5	1.3	9.9	inhibition in vivo at 180 mg/kg (NCI-N87 [5]): 89%; minimal effective dose at 180 mg/kg (NCI-N87 [5]): 120 mg/kg; Activity (GEO): inactive; metabolic rate (Liver): 0.06 nmol/min/mg
NC1CCN(Cc2ccn3ncnc(Nc4ccc(OCc5cccc(F)c5)c(Cl)c4)c23)CC1	0.083	0.032	0.038					
Fc1cccc(Cn2ncc3cc(Nc4ncnn5ccc(COC[C@@H]6CNCCO6)c45)ccc32)c1				8.7				IC50 [9]: > 50 µM
NCC1CCN(Cc2ccn3ncnc(Nc4ccc5c(cnn5Cc5cccc(F)c5)c4)c23)CC1	0.14	0.038	0.035	2.9	2.9			
O=C(CO)NC1CCN(Cc2ccn3ncnc(Nc4ccc5c(cnn5Cc5cccc(F)c5)c4)c23)CC1	0.31	0.12	0.11	9.5	9.5			
NC1CCN(Cc2ccn3ncnc(Nc4ccc(OCc5cccc[n+]5[O-])c(Cl)c4)c23)CC1	0.11	0.018	0.07	> 5	> 5	3.9	15	Activity (GEO): inactive; metabolic rate (Liver): 0 nmol/min/mg
COc1cn2ncnc(Nc3ccc4c(cnn4Cc4cccc(F)c4)c3)c2c1CN1CCCNCC1	3.7	0.17	0.19					
N[C@@H]1CCN(Cc2ccn3ncnc(Nc4ccc5c(cnn5Cc5cccc(F)c5)c4)c23)C1	0.83	0.07	0.06	3.9	3.9			
NC1CCN(Cc2ccn3ncnc(Nc4ccc(OCc5cccnc5)c(Cl)c4)c23)CC1	0.23	0.036	0.15	2.7	2.7	7.5	30	

From ChEMBL document CHEMBL1140690, “5-((4-Aminopiperidin-1-yl)methyl)pyrrolotriazine dual inhibitors of EGFR and HER2 protein tyrosine kinases” (Bioorg Med Chem Lett, 2007)
